Assays:
[1] = Medullary toxicity: white blood cell and platelet counts; format: in vivo, BALB/c nude mice
Method in brief: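 Double-xenografted nude mice were dosed as in the therapy study (saline, 15 or 30 MBq i.v.), n=5. Weekly, 0.1 mL venous blood was drawn from the superficial temporal vein by lancet, up to eight samples per animal. White blood cells and platelets were counted on an automatic haematology analyser. Counts were expressed relative to basal values (week −2 = inoculation; week 0 = treatment).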

[2] = molecular target: T1, A431-CCK2R cell line expressing the human CCK2R (Homo sapiens, UniProt P32239); test: Cell uptake; format: cell-based; details: A431-CCK2R cells, 2 h incubation, 0.4 nM
T1 sequence (P32239 1-447): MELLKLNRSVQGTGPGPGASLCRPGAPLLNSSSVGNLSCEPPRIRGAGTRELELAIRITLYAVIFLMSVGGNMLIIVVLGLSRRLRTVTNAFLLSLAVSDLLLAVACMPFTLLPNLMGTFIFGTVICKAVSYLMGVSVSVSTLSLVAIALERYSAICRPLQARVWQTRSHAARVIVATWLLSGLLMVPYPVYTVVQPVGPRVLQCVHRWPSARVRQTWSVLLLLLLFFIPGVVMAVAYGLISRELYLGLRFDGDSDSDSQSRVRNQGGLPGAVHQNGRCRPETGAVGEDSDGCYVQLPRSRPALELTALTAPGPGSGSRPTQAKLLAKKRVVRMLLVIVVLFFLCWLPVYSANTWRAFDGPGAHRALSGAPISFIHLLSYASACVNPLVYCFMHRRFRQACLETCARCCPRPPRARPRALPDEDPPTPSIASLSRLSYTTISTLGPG
Method in brief: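 A431-CCK2R and A431-mock cells were cultured in DMEM with 10% FBS, penicillin/streptomycin/L-glutamine at 37°C, 5% CO₂. They were seeded at 1.0×10⁶ cells/well and grown 48 h to confluency. Peptides were labelled with ¹⁷⁷LuCl₃ (~50 GBq/µmol) in ascorbate buffer pH 5 with gentisic acid and L-Met, 80°C. Triplicate wells received ~100,000 cpm (0.4 nM) for 2 h. The internalized fraction was gamma-counted as % of total added.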

A431-mock xenografts = test: Experimental radionuclide therapy, receptor-negative tumour growth; format: in vivo, BALB/c nude mice; details: for mean SGR A431-mock: single i.v. treatment
[3] = Biodistribution: uptake in normal organs and tissues; format: in vivo, BALB/c nude mice; details: 30 min p.i.
Method in brief: (§1)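 Female and male BALB/c nude mice, 5-6 weeks old, carried A431-CCK2R and A431-mock xenografts in opposite flanks (2×10⁶ cells each). Tumours grew for ~14 days to ~0.2 g. Kit-prepared ¹⁷⁷Lu-peptide, 1 MBq (20 pmol; 50 GBq/µmol), was injected into the tail vein. Groups of five were killed at 30 min, 4 h, 1 d, 2 d, 3 d and 7 d; dissected tissues were gamma-counted and expressed as % IA/g.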

A431-CCK2R xenografts [4] = test: Experimental radionuclide therapy, receptor-positive tumour growth; format: in vivo, BALB/c nude mice; details: for mean SGR A431-CCK2R: single i.v. treatment; for TVDT increase by a factor in comparison to the control group: A431-CCK2R tumours
[5] = format: physicochemical
Method in brief: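 Labelling used ~2 GBq ¹⁷⁷LuCl₃ in 1 mL dilute HCl, heated at 80°C for 15-25 min. Kits were stored up to 6 months; labelled product was held up to 48 h at room temperature or −20°C. Radiochemical purity was measured by RP-HPLC.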

[6] = Stability against enzymatic degradation in human serum; format: in vitro ADME
Method in brief: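 The ¹⁷⁷Lu-labelled peptide was incubated in human serum at 37°C and sampled at time points up to 24 h. Proteins were precipitated with acetonitrile (1:1.5) and centrifuged; supernatant was diluted 1:1 with water before HPLC for intact radiopeptide. Half-life came from first-order exponential decay fitting.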

A431-CCK2R xenografts [7] = test: Biodistribution: uptake in receptor-positive tumour xenograft; format: in vivo, BALB/c nude mice; details: 30 min p.i.
Method in brief: as §1

[8] = Renal toxicity: creatinine and urea in serum; format: in vivo, BALB/c nude mice
Method in brief: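 The same treated double-xenografted nude mice (saline, 15 or 30 MBq i.v.; n=5) gave weekly venous blood samples. Serum creatinine and urea were measured with specific kits on a semiautomatic biochemical analyser. Values were compared between treated and control groups over weeks from cell inoculation (week −2) onward.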

[9] = Chemical stability in phosphate buffered saline; format: physicochemical; details: PBS at RT, up to/after 4 h incubation
Method in brief: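 ¹⁷⁷Lu-labelled peptide (120 pmol/mL) was kept in phosphate buffered saline at room temperature. Aliquots were taken at intervals up to […] and analysed by HPLC for percentage intact radiopeptide relative to post-labelling radiochemical purity.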

[10] = 15 MBq, one week after treatment
[11] = 15 MBq group, week 0 (week of treatment)
[12] = 15 MBq group, week -2 (cell inoculation)
[13] = 30 MBq group, week 0 (week of treatment)
[14] = 30 MBq group, week -2 (cell inoculation)

Compound: CCCC[C@H](NC(=O)[C@H](Cc1c[nH]c2ccccc12)NC(=O)[C@H]1CCCCNC(=O)[C@H](NC(=O)CN2CCN(CC(=O)O)CCN(CC(=O)O)CCN(CC(=O)O)CC2)CCC(=O)N[C@@H](C)C(=O)N[C@@H](Cc2ccc(O)cc2)C(=O)N1)C(=O)N[C@@H](CC(=O)O)C(=O)N[C@@H](Cc1ccccc1)C(N)=O [^177Lu-DOTA-cyclo-MG2, metal not drawn]
- reduction in PLT counts compared to the basal value [1, 10]: 51.2-52.8%
- reduction in WBC counts compared to the basal value [1, 10]: 37.8-40.8%
- PLT value ([1]; 15 MBq, week 1 after treatment, reference 558-1,454): 531±45 ×10^9/L
- decline of PLT value compared to the basal value ([1]; 30 MBq, after treatment): 44.8-58.0%
- reduction of WBC value compared to the basal value ([1]; 30 MBq, week 1 after treatment): 67.2-70.9%
- WBC value below the lower reference limit ([1]; 30 MBq, week 1 and 2 after treatment, reference 3.11-13.04): 2.17-2.94 ×10^9/L
- PLT value below the reference values ([1]; 30 MBq, week 2 and 3 after treatment): 524-549 ×10^9/L
- internalized radioligand fraction (% of total) [2]: 16.1±1.9%
- mean SGR A431-mock (A431-mock xenografts; 15 MBq group (0.6 nmol)): 0.068±0.005
- mean SGR A431-mock (A431-mock xenografts; 30 MBq group (1.2 nmol)): 0.042±0.004
- TVDT increase by a factor in comparison to the control group (A431-mock xenografts; A431-mock tumours, high activity group (30 MBq)): 1.8
- kidney uptake, maximal value [3]: 2.64 % IA/g
- mean SGR A431-CCK2R (A431-CCK2R xenografts [4]; 15 MBq group (0.6 nmol)): 0.048±0.011
- mean SGR A431-CCK2R (A431-CCK2R xenografts [4]; 30 MBq group (1.2 nmol)): 0.033±0.002
- TVDT increase by a factor in comparison to the control group (A431-CCK2R xenografts [4]; high activity group (30 MBq)): 2.5
- TVDT increase by a factor in comparison to the control group (A431-CCK2R xenografts [4]; low activity group (15 MBq)): 1.7
- mean RCP for the different time points after storage of the kits ([5]; kit storage up to 6 months, n=4): 97.8±1.3%
- RCP after preparation ([5]; kit-prepared, directly after preparation): 97.8±1.3%
- RCP at 24 h after preparation ([5]; stored at RT): 96.3±1.4%
- half-life [6]: 17.8 h
- maximal tumour uptake (A431-CCK2R xenografts [7]): 5.99 % IA/g
- Creatinine (reference value 0.1-0.5) [8, 11]: 0.3 ± 0.1 mg/dL
- Urea (reference value 17-38) [8, 11]: 25 ± 7 mmol/L
- Creatinine (reference value 0.1-0.5) ([8]; 15 MBq group, week 1): 0.2 ± 0.1 mg/dL
- Urea (reference value 17-38) ([8]; 15 MBq group, week 1): 27 ± 6 mmol/L
- Creatinine (reference value 0.1-0.5) ([8]; 15 MBq group, week 2): 0.3 ± 0.2 mg/dL
- Urea (reference value 17-38) ([8]; 15 MBq group, week 2): 34 ± 3 mmol/L
- Creatinine (reference value 0.1-0.5) ([8]; 15 MBq group, week 3): 0.2 ± 0.1 mg/dL
- Urea (reference value 17-38) ([8]; 15 MBq group, week 3): 34 ± 5 mmol/L
- Creatinine (reference value 0.1-0.5) ([8]; 15 MBq group, week 4): 0.5 ± 0.2 mg/dL
- Creatinine (reference value 0.1-0.5) ([8]; 15 MBq group, week 5): 0.7 mg/dL
- Creatinine (reference value 0.1-0.5) ([8]; 15 MBq group, week -1): 0.2 ± 0.1 mg/dL
- Urea (reference value 17-38) ([8]; 15 MBq group, week -1): 32 ± 2 mmol/L
- Creatinine (reference value 0.1-0.5) [8, 12]: 0.1 ± 0.02 mg/dL
- Urea (reference value 17-38) [8, 12]: 30 ± 4 mmol/L
- urea above the upper limit of the reference value ([8]; 15 MBq, beginning from week 4 after treatment): 40 to 44 mmol/L
- Creatinine (reference value 0.1-0.5) [8, 13]: 0.2 ± 0.1 mg/dL
- Urea (reference value 17-38) [8, 13]: 27 ± 2 mmol/L
- Creatinine (reference value 0.1-0.5) ([8]; 30 MBq group, week 1): 0.2 ± 0.1 mg/dL
- Urea (reference value 17-38) ([8]; 30 MBq group, week 1): 37 ± 3 mmol/L
- Creatinine (reference value 0.1-0.5) ([8]; 30 MBq group, week 2): 0.3 ± 0.2 mg/dL
- Creatinine (reference value 0.1-0.5) ([8]; 30 MBq group, week -1): 0.3 ± 0.2 mg/dL
- Urea (reference value 17-38) ([8]; 30 MBq group, week -1): 29 ± 4 mmol/L
- Creatinine (reference value 0.1-0.5) [8, 14]: 0.2 ± 0.1 mg/dL
- Urea (reference value 17-38) [8, 14]: 26 ± 3 mmol/L
- urea levels above the reference limit ([8]; 30 MBq, beginning from week 2 after treatment): 39 to 63 mmol/L
- creatinine levels above the reference limit ([8]; 30 MBq, beginning from week 3 after treatment): 0.6 to 0.8 mg/dL
- RCP during incubation in PBS [9]: above 98%

From article PMC6128401 (Molecular pharmaceutics, 2017)
